Most compounds without a hit are left out; they make up all but 2.9% or so of the library.
A3G deaminase: APOBEC3G DNA deaminase inhibitors, primary screen, biochemical, fluorescence, single-stranded DNA substrate, uHTS; DNA dC->dU-editing enzyme APOBEC-3G (Homo sapiens), Q9HC16; recombinant A3G, ssDNA deamination FAM/TAMRA fluorescence; inhibition, % at 20 µM; hit rate 0.28% among 330,000; AID 493012, 2011;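 active = inhibition of at least 40% at 20 µM, with no more than 30% in the related APOBEC3A deaminase screen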
Target sequence (Q9HC16 whole entry, looked up): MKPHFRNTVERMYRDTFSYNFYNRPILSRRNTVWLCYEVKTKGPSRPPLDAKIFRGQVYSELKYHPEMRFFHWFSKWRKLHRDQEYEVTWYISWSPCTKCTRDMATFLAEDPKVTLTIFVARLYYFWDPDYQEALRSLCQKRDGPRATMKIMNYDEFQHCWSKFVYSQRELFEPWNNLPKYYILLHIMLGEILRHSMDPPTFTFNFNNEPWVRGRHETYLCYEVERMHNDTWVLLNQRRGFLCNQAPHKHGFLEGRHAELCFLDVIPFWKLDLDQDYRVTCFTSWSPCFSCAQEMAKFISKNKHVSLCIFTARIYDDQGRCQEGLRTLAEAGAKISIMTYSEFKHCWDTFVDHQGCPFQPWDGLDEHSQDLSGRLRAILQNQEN
core dimer inh: inhibitors of HCV core protein dimerization, primary screen, biochemical, TR-FRET, high-throughput. TR-FRET GST/Flag-core106 dimerization, 1536-well. inhibition, % at 5 µM. hit rate 0.33% among 300,000. AID 1899, 2009;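 active = inhibition above the mean of all tested compounds plus 3 SD, set per screening campaign, cut at about 45% in these data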
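System – GST-tagged and Flag-tagged HCV core protein residues 1-106 · Repeats – one well for each compound · Technique – TR-FRET 671 and 617 nm emission · Doses – one concentration, 5 µM, in 0.5% DMSO · Times – 4 h, 22.5 °C incubation · Also added – Eu donor and XL665 acceptor anti-tag antibodies · Measure – percent inhibition of core106 dimerization signal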
APOBEC3A inh: APOBEC3A ssDNA deaminase inhibitors, primary screen, selectivity assay for APOBEC3G inhibitor project, biochemical, FAM/TAMRA oligo cleavage fluorescence. DNA dC->dU-editing enzyme APOBEC-3A (Homo sapiens), P31941. hit rate 0.41% among 330,000. inhibition, % at 20 µM. recombinant A3A, FAM/TAMRA ssDNA deamination fluorescence;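 active = at least 40% inhibition at 20 µM here, with at most 30% in a related deaminase screen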
Target sequence (P31941 whole entry, looked up): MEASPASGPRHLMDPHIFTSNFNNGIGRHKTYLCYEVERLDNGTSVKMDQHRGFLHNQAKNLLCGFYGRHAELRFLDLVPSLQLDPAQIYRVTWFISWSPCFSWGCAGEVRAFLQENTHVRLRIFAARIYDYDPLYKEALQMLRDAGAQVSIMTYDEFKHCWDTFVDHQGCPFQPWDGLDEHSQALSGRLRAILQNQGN
PRMT1 FP inh: PRMT1 methyltransferase inhibitors, primary screen, biochemical, fluorescence polarization; hit rate 1.3% among 370,000; Protein arginine N-methyltransferase 1 (Homo sapiens), Q99873; inhibition, % at 2.79 µM; AID 652257, 2013; recombinant PRMT1, activity-based probe fluorescence polarization;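 active = inhibition above about 21% made by adding two undisclosed values, limit read from the data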
HCV NS3 hel inh: inhibitors of HCV NS3 helicase, primary screen, biochemical, Cy5 molecular beacon fluorescence | AID 1800, 2009 | NS3 helicase DNA unwinding | Hepatitis C virus NS3 helicase | inhibition, % at 10.9 µM | hit rate 0.56% among 290,000;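 active = inhibition above the mean of all tested compounds plus 3 SD, set per campaign, cut at about 35% in these data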
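Measured by: Cy5 fluorescence, 0 and 60 min reads / Assay system: NS3 helicase fragment of HCV / Control set: low DMSO, high thioflavine S at 110 µM / Times: 1 h reaction at 25 °C, ATP-initiated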
ABHD5 PLIN5 PPI: ABHD5-PLIN5 interaction inhibitors, primary screen, cell lysate, split luciferase complementation, luminescence; hit rate 0.78% among 360,000; AID 602281, 2012; Split G. princeps luciferase complementation, 4 h; Perilipin-5 (Homo sapiens) + 1-acylglycerol-3-phosphate O-acyltransferase ABHD5 (Homo …; inhibition, % at 4 µM;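 active = inhibition above the mean inhibition across every tested compound plus 3 SD, cut at about 22% in these data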
NS3 hel confirm: HCV NS3 helicase inhibitors, retest, confirmation, biochemical, Cy5 molecular beacon fluorescence, triplicate; shares compounds with HCV NS3 hel inh; NS3 helicase DNA unwinding; inhibition, % at 10.9 µM; hit rate 31% among 1,600; AID 1943, 2009;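 active = inhibition above the mean of all tested compounds plus 3 SD, cutoff set per campaign, cut at about 36% in these data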
DNA FID counter: compounds displacing fluorescent DNA intercalator, artefact control for HCV NS3 helicase inhibitor project, biochemical, FID fluorescence, triplicate. shares compounds with HCV NS3 hel inh. DNA fluorescent intercalator displacement. inhibition, % at 7.9 µM. hit rate 4% among 1,600; in the data active = inhibition above about 37%;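 note: higher means more displacement of ethidium bromide from the DNA hairpin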
FID counter DR: compounds displacing fluorescent intercalator from DNA, dose response, counter-screen for HCV NS3 helicase inhibitor project, biochemical, fluorescence | shares compounds with HCV NS3 hel inh | fluorescent intercalator displacement from DNA | IC50, µM | 120 tested, under 10 active | AID 2172, 2009; call rule not given here
Of the large screens only hits and unclear results are named; the others gave an inactive call (follow-up assays come after a bar, where shown).

COc1cccc(-c2coc3c(C)c4oc(=O)c(CC(=O)O)c(C)c4cc23)c1	HCV NS3 hel inh 44 | NS3 hel confirm 59 | DNA FID counter inactive
Cc1ccc(-c2n[nH]c(=S)n2/N=C/c2ccc(C(=O)O)cc2)cc1	none
CC1=Nc2ccccc2/C1=C/c1c(N)n2c(S(=O)(=O)CC(C)C)nsc2nc1=O	HCV NS3 hel inh 36 (no result: A3G deaminase, core dimer inh, APOBEC3A inh) | NS3 hel confirm 54 | DNA FID counter inactive
O=C1NN(c2ccccc2)C(=O)C1=Cc1ccccc1O	none (no result: A3G deaminase, core dimer inh, APOBEC3A inh, HCV NS3 hel inh)
Cc1nc(-c2ccc(-n3nncc3-c3ccco3)cc2)cs1	HCV NS3 hel inh 56 | NS3 hel confirm inactive | DNA FID counter inactive
Cc1ccc(-c2n[nH]c(=S)n2C)cc1	none (no result: A3G deaminase, core dimer inh, APOBEC3A inh)
NC(=S)N/N=C/c1ccc(-c2cc(Cl)cc(Cl)c2)o1	none
O=C(NCCCN1CCOCC1)c1[nH]c(C(F)(F)F)nc1-c1ccccc1	none (no result: A3G deaminase, core dimer inh, APOBEC3A inh, HCV NS3 hel inh)
CC1=C(C(=O)N(C)C)CC(CC(=O)NC2CC2)C(=O)N1Cc1ccccc1 (stereo not drawn)	none (no result: A3G deaminase, core dimer inh, APOBEC3A inh, HCV NS3 hel inh)
Cc1ccccc1NC(=O)c1ccc2c(O)c(S(=O)(=O)c3ccccc3)c(=O)[nH]c2c1	none
COC(=O)[C@]12C[C@H](CC(=O)NCc3ccc(OC)c(OC)c3)C(=O)N(Cc3ccc4c(c3)OCO4)C1=C[C@H](C(C)C)O[C@@H]2C1CC1	none (no result: A3G deaminase, core dimer inh, APOBEC3A inh, HCV NS3 hel inh, ABHD5 PLIN5 PPI)
Cc1cc(=O)oc2cc(OCC(=O)NC(Cc3c[nH]c4ccc(O)cc34)C(=O)O)c(Cl)cc12 (stereo not drawn)	HCV NS3 hel inh 40 | NS3 hel confirm inactive | DNA FID counter inactive
O=S(=O)(c1cccs1)N1CN(Cc2ccc(F)cc2)c2nc3ccccc3nc21	HCV NS3 hel inh 50 | NS3 hel confirm inactive | DNA FID counter inactive
O=C(Cn1nnc(-c2ccccc2)n1)Nc1cccc(S(=O)(=O)N2CCCC2)c1	none (no result: HCV NS3 hel inh)
CCOC(=O)c1ccc(N2C(=O)C(O)=C(C(C)=O)C2c2ccc([N+](=O)[O-])cc2)cc1 (stereo not drawn)	HCV NS3 hel inh 45 | NS3 hel confirm 36 | DNA FID counter inactive
O=C(Cc1ccc(Br)cc1)N1CCN(C(=O)c2ccco2)CC1	HCV NS3 hel inh 38 | NS3 hel confirm inactive | DNA FID counter inactive
CC1(C)CCC[C@@]2(C)CC=C(C(=O)O)[C@@H]3C[C@]312	none (no result: HCV NS3 hel inh)
CCN(CC)S(=O)(=O)c1cccc(-c2n[nH]c(=S)n2C(C)COC)c1 (stereo not drawn)	none
O=C1OC(c2ccc(F)cc2)=C/C1=C\c1ccc([N+](=O)[O-])o1	HCV NS3 hel inh 45 (no result: PRMT1 FP inh, ABHD5 PLIN5 PPI) | NS3 hel confirm 42 | DNA FID counter inactive
Cc1cc(C)c[n+](-c2[nH]c(=O)sc2/C=N/N=C(\[O-])c2cccnc2)c1	HCV NS3 hel inh 36 | NS3 hel confirm inactive | DNA FID counter inactive
COc1cc(/C=N/n2c(-c3ccccc3)n[nH]c2=S)ccc1O	none
CCOc1ccc(-n2c(SCC(=O)Nc3ccc4c(c3)OCCO4)nnc2-c2ccncc2)cc1	none (no result: A3G deaminase, core dimer inh, APOBEC3A inh, HCV NS3 hel inh, ABHD5 PLIN5 PPI)
O=C(COC(=O)COc1cccc(C(F)(F)F)c1)NC(=O)NC1CCCCC1	none (no result: HCV NS3 hel inh)
Cc1ccc(S(=O)(=O)NC(=O)Nc2ccc(N(C)C)cc2)cc1	PRMT1 FP inh 26, HCV NS3 hel inh 51 | NS3 hel confirm 70 | DNA FID counter inactive
Cc1ccc(C(=O)N2CCCC(Nc3ccc(F)cc3)C2)cc1C (stereo not drawn)	none
CC(=O)c1ccccc1NC(=O)CN1C(=O)CS/C1=C\c1nc(-c2ccc(C)cc2)cs1	HCV NS3 hel inh 37 | NS3 hel confirm inactive | DNA FID counter inactive
Cc1ccccc1NC(=O)CN1C(=O)S/C(=C\c2ccc(-c3cc(C(=O)O)ccc3C)o2)C1=O	none (no result: core dimer inh)
CCOC(=O)C1=NN(C(=O)c2ccccc2)C(O)(c2ccc(C)cc2)C1 (stereo not drawn)	HCV NS3 hel inh 44 | NS3 hel confirm inactive | DNA FID counter inactive
O=C(CSc1nc2scc(-c3ccco3)c2c(=O)n1-c1ccccc1)NCC1CCCO1 (stereo not drawn)	HCV NS3 hel inh 86, ABHD5 PLIN5 PPI 56 | NS3 hel confirm inactive | DNA FID counter inactive
Cc1cc(C(=O)N/N=C/c2ccc(O)c(O)c2O)c(C)n1-c1ccccc1	HCV NS3 hel inh 46 (no result: A3G deaminase, core dimer inh, APOBEC3A inh) | NS3 hel confirm inactive | DNA FID counter inactive
CC(NC(=O)c1ccccc1)C(=O)OCC(=O)c1ccc(Br)cc1 (stereo not drawn)	none
O=c1c(C(c2ccc(Br)cc2)c2c(O)nc3n(c2=O)CCS3)c(O)nc2n1CCS2	none
Cn1c2ccccc2c2cc(/C=N/NC(=O)c3cc(O)ccc3O)ccc21	HCV NS3 hel inh 69 | NS3 hel confirm inactive | DNA FID counter inactive
Cc1ccc(CNC(=O)C2CCN(S(=O)(=O)c3c(C)noc3/C=C/c3ccco3)CC2)cc1	HCV NS3 hel inh 63 | NS3 hel confirm inactive | DNA FID counter inactive
O=C(CN1C(=O)/C(=C2/SC(=S)N(CCS(=O)(=O)O)C2=O)c2ccccc21)Nc1cccc(Br)c1	none (no result: core dimer inh, HCV NS3 hel inh)
Cc1c(O)cnc2nn(-c3ccccc3)c(=N)n12	none (no result: A3G deaminase, core dimer inh, APOBEC3A inh, HCV NS3 hel inh)
Cn1nc(C(=O)NC2CCCCC2)c2c1-c1ccccc1SC2	none
O=C(Nc1ccc(Br)cc1)OCCN1CCCC12CCC(c1ccccc1)CC2 (stereo not drawn)	none (no result: A3G deaminase, core dimer inh, APOBEC3A inh, HCV NS3 hel inh, ABHD5 PLIN5 PPI)
Cc1cc(/C=C2/C(=N)N3C(c4ccccc4)=CSC3=NC2=O)c(C)n1-c1ccccc1	none

From PubChem BioAssay
